Measured values taken from ChEMBL document CHEMBL1155805 (J Med Chem, 2008).

What was measured:
[1] = biological target: T1, 5-hydroxytryptamine receptor 1A (Rattus norvegicus, UniProt P19327); experiment: Displacement of [3H]8-OH-DPAT from 5HT1A receptor in CRL:CD(SD)BR-COBS rat hippocampus; type: tissue-based
T1 sequence (P19327 whole entry): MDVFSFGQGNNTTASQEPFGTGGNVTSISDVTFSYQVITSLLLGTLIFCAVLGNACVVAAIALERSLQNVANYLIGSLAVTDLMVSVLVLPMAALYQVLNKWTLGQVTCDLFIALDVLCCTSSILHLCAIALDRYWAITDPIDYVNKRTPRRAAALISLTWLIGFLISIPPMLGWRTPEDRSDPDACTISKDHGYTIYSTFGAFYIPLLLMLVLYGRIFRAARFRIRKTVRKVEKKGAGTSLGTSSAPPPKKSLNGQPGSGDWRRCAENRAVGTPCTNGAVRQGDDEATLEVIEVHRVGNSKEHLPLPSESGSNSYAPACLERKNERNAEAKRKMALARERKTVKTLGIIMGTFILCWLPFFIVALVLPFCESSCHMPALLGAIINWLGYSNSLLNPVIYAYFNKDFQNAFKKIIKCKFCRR
Procedure, shortened: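 Rat hippocampus homogenized in 50 mM Tris·HCl pH 7.4, spun at 50000g, warmed 10 min at 37 °C, washed, then resuspended in 50 mM Tris·HCl pH 7.7 with 10 µM pargyline and 4 mM CaCl2. Incubation used 1 nM [3H]8-OH-DPAT for 30 min at 25 °C. Nonspecific binding was defined with 10 µM 5-HT. Separation was by filtration. Ki is the mean ± SD of three experiments.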

Rattus norvegicus = organism: Rattus norvegicus; experiment: Ratio of Ki for adrenergic receptor alpha1 to Ki for 5HT1A receptor in CRL:CD(SD)BR-COBS rat brain
[2] = Displacement of [3H]prazosin from adrenergic receptor alpha1 in CRL:CD(SD)BR-COBS rat brain cortex
Procedure, shortened: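 Cortical membranes were washed (50000g, 10 min at 37 °C) and suspended in 50 mM Tris·HCl pH 7.7 with 10 µM pargyline and 0.1% ascorbic acid. Incubation used 0.2 nM [3H]prazosin for 30 min at 25 °C. Nonspecific binding was defined with 3 µM phentolamine. Filtration was used. Ki is the mean ± SD of three experiments.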

D(2) dopamine receptor = D(2) dopamine receptor (Rattus norvegicus, UniProt P61169); experiment: Displacement of [3H]spiperone from dopamine D2 receptor in CRL:CD(SD)BR-COBS rat brain striatum
Chain of D(2) dopamine receptor (P61169 whole entry): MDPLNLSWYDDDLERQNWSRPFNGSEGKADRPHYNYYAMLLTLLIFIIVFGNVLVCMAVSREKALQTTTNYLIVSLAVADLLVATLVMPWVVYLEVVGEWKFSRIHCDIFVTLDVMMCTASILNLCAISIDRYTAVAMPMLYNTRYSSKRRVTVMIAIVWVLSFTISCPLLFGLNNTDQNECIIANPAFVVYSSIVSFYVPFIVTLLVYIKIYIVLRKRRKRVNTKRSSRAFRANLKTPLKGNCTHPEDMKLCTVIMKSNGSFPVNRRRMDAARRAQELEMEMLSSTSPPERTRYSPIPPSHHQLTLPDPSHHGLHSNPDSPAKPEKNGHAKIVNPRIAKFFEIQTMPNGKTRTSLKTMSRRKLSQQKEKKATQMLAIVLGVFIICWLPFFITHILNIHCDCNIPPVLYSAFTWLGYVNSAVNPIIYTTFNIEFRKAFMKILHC

[3] = biological target: 5-hydroxytryptamine receptor 2A (Rattus norvegicus, UniProt P14842); experiment: Displacement of [3H]ketanserin from 5HT2A receptor in CRL:CD(SD)BR-COBS rat brain cortex
Chain of 5-hydroxytryptamine receptor 2A (P14842 whole entry): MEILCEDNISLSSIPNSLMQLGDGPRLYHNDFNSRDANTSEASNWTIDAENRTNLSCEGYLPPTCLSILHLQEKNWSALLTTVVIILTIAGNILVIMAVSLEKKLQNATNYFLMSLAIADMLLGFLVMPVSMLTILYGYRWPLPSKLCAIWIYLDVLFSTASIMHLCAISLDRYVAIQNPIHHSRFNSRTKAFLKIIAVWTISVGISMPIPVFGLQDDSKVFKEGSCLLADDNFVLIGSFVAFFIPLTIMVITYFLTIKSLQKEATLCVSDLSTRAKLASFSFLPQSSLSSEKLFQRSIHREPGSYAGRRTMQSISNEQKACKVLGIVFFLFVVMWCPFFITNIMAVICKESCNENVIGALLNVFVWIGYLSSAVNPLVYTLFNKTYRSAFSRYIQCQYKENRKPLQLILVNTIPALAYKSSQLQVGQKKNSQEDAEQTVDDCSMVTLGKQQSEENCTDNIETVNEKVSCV
Procedure, shortened: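 Cortex homogenate was washed, including 10 min at 37 °C, and resuspended in 50 mM Tris·HCl pH 7.7. Incubation used 0.35 nM [3H]ketanserin for 15 min at 37 °C. Nonspecific binding was defined with 1 µM methysergide. Filtration was used. Ki is the mean ± SD of three experiments.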

D(1A) dopamine receptor = D(1A) dopamine receptor (Rattus norvegicus, UniProt P18901); experiment: Displacement of [3H]SCH23390 from dopamine D1 receptor in CRL:CD(SD)BR-COBS rat brain striatum
Chain of D(1A) dopamine receptor (P18901 whole entry): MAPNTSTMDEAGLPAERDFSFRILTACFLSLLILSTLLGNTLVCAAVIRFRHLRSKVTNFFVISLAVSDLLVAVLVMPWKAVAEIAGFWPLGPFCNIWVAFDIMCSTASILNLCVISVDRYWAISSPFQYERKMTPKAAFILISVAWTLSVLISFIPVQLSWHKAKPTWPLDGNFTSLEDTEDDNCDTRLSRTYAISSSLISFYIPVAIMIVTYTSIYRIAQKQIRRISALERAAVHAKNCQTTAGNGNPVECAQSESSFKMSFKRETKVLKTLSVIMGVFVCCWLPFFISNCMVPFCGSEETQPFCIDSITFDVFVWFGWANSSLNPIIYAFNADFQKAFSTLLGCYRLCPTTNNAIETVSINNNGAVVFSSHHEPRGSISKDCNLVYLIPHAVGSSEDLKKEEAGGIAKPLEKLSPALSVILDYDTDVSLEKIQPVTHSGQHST
Procedure, shortened: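 Striatal membranes were washed (50000g spins, 10 min at 37 °C), then held in 50 mM Tris·HCl pH 7.4 with 10 µM pargyline, 120 mM NaCl, 5 mM KCl, 2 mM CaCl2, 1 mM MgCl2 and 0.1% ascorbic acid. Incubation used 0.4 nM [3H]SCH23390 for 15 min at 25 °C. Nonspecific binding was defined with 10 µM (-)-cis-flupentixol. Filtration was used. Ki is the mean ± SD of three experiments.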

[4] = biological target: T1, 5-hydroxytryptamine receptor 1A; experiment: Antagonist activity at 5HT1A receptor in CRL:CD(SD)BR-COBS rat hippocampus assessed as inhibition of 5-hydroxytryptamine-induced increase in [35S]GTPgammaS binding; type: functional, tissue-based
Procedure, shortened: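 Hippocampal membranes (rat, 200 µg protein/sample) were prepared as for 5-HT1A binding. Antagonists were tested at several concentrations with 10 µM 5-HT: 20 min preincubation at 37 °C, then 45 min at 37 °C with 0.1 nM [35S]GTPγS. Nonspecific binding was set with 10 µM GTPγS, followed by filtration. IC50 was fitted and converted to Ki by Cheng–Prusoff. Mean ± SD of three experiments.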

[5] = biological target: T2, 5-hydroxytryptamine receptor 1A (Rattus norvegicus) (UniProt P19327); experiment: Agonist activity at 5HT1A receptor in CRL:CD(SD)BR-COBS rat hippocampus assessed as increase in [35S]GTPgammaS binding relative to 5-hydroxytryptamine; type: functional, tissue-based
T2 sequence (whole entry): T1 sequence (P19327 whole entry)
Procedure, shortened: (§1)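 Rat hippocampal membranes (200 µg protein/sample), washed in 50 mM Tris·HCl and resuspended in pH 7.7 Tris with 10 µM pargyline and 4 mM CaCl2. Graded drug concentrations were applied, with 20 min preincubation at 37 °C, then 45 min at 37 °C with 0.1 nM [35S]GTPγS. Nonspecific binding was set with 10 µM GTPγS, followed by GF/B filtration. EC50 and Emax (vs 5-HT) came from curve fitting. Mean ± SD, three experiments.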

[6] = biological target: T1, 5-hydroxytryptamine receptor 1A; experiment: Agonist activity at 5HT1A receptor in CRL:CD(SD)BR-COBS rat hippocampus assessed as increase in [35S]GTPgammaS binding; type: functional, tissue-based
Procedure, shortened: as §1, with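 “filtration.” for “filtration. EC50 and Emax (vs 5-HT) came from curve fitting.”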

Row | SMILES | Ki [1] | Ratio Ki (Rattus norvegicus) | Ki [2] | Ki (D(2) dopamine receptor) | Ki [3] | Ki (D(1A) dopamine receptor) | Ki [4] | Emax [5] | EC50 [6]
1 | COc1ccccc1N1CCN(CCCCCCSc2nc3ccccc3s2)CC1 | 1.3 nM | 53 | 46 nM | – | – | – | – | – | –
2 | COc1ccccc1N1CCN(CCCCCCSc2nc3ccccc3o2)CC1 | 0.52 nM | 101 | 52.5 nM | 46.6 nM | 207 nM | 922 nM | 1.3 nM | – | –
3 | NCCc1c[nH]c2ccc(O)cc12 | – | – | – | – | – | – | – | 100% | –
4 | O=[N+]([O-])c1ccccc1N1CCN(CCSc2nc3ccccc3o2)CC1 | 326 nM | 5.87 | 1920 nM | – | – | – | – | – | –
5 | O=[N+]([O-])c1ccccc1N1CCN(CCCSc2nc3ccccc3[nH]2)CC1 | 16.6 nM | 4.66 | 77.4 nM | – | – | – | – | – | –
6 | COc1ccccc1N1CCN(CCSc2nc3ccccc3o2)CC1 | 67.2 nM | 4.11 | 276 nM | – | – | – | – | – | –
7 | c1ccc(N2CCN(CCCSc3nc4ccccc4o3)CC2)nc1 | 1.6 nM | 61 | 98 nM | 429 nM | 174 nM | > 10000 nM | – | – | –
8 | COc1ccccc1N1CCN(CCCSc2nc3cc(Cl)ccc3o2)CC1 | 0.88 nM | 53 | 46.7 nM | – | – | – | – | – | –
9 | c1cnc(N2CCN(CCCSc3nc4ccccc4o3)CC2)nc1 | 14.9 nM | 111 | 1650 nM | – | – | – | – | – | –
10 | COc1ccccc1N1CCN(CCCSc2nc3ccccc3s2)CC1 | 0.29 nM | 114 | 33.2 nM | 25.8 nM | 96.1 nM | 1280 nM | 1.7 nM | – | –
11 | COc1ccccc1N1CCN(CCSc2nc3ccccc3s2)CC1 | 31.2 nM | 6.63 | 207 nM | – | – | – | – | – | –
12 | COc1ccccc1N1CCN(CCCCSc2nc3ccccc3o2)CC1 | 0.094 nM | 830 | 78 nM | 37.3 nM | 298 nM | 1600 nM | 6.6 nM | – | –
13 | CCC1=CC2C(=O)N(N)C(SCCCN3CCN(c4ncccn4)CC3)=NC2S1 (stereo unspecified) | – | – | – | – | – | – | – | 38% | 1210 nM
14 | COc1ccccc1N1CCN(CCCSc2nc3ccccc3n2C)CC1 | 0.27 nM | 74 | 20 nM | – | – | – | – | – | –
15 | O=C1c2ccccc2S(=O)(=O)N1CCCCN1CCN(c2ncccn2)CC1 [IPSAPIRONE] | – | 36 | 200 nM | – | – | – | – | – | –
16 | O=[N+]([O-])c1ccccc1N1CCN(CCCSc2nc3ccccc3o2)CC1 | 14.1 nM | 9 | 127 nM | – | – | – | – | – | –
17 | COc1ccccc1N1CCN(CCSc2nc3ccccc3[nH]2)CC1 | 33.1 nM | 7.25 | 240 nM | – | – | – | – | – | –
18 | O=[N+]([O-])c1ccccc1N1CCN(CCSc2nc3ccccc3s2)CC1 | 1700 nM | > 5.87 | > 10000 nM | – | – | – | – | – | –
19 | c1cnc(N2CCN(CCCSc3nc4ccccc4s3)CC2)nc1 | 2.5 nM | 131 | 328 nM | 532 nM | 183 nM | > 10000 nM | – | – | –
20 | O=[N+]([O-])c1ccccc1N1CCN(CCCSc2nc3ccccc3s2)CC1 | 9.6 nM | 26 | 249 nM | – | – | – | – | – | –
21 | COc1ccccc1N1CCN(CCCSc2nc3ccccc3o2)CC1 | 0.55 nM | 39 | 21.5 nM | – | – | – | – | – | –
22 | CCc1cc2c(=O)n(N)c(SCCCN3CCN(c4ccccc4OC)CC3)nc2s1 | – | – | – | – | – | – | 7.4 nM | – | –
23 | O=[N+]([O-])c1ccccc1N1CCN(CCSc2nc3ccccc3[nH]2)CC1 | 95.2 nM | 4.8 | 457 nM | – | – | – | – | – | –
24 | COc1ccccc1N1CCN(CCCSc2nc3ccccc3[nH]2)CC1 | 1 nM | 26 | 25.9 nM | – | – | – | – | – | –
25 | COc1ccccc1N1CCN(CCCCSc2nc3ccccc3s2)CC1 | 0.27 nM | 61 | 16.6 nM | 58.3 nM | 106 nM | 2000 nM | – | – | –
26 | c1ccc(N2CCN(CCCSc3nc4ccccc4s3)CC2)nc1 | 0.78 nM | 100 | 77.7 nM | 462 nM | 78.8 nM | 5630 nM | – | 33% | 204 nM
27 | COc1ccccc1N1CCN(CCCSc2nc3cc(Cl)ccc3s2)CC1 | 1 nM | 22 | 21.9 nM | – | – | – | – | – | –
